EC50, IC50 and CC50 data for 31 compounds are collected here from ChEMBL document CHEMBL1132359, “Thiazolothiazepine inhibitors of HIV-1 integrase” (J Med Chem, 1999).

The test system of assay [1] is CCRF-CEM. Description: The compound was tested for inhibitory activity against HIV-1. The class given is functional, cell-based. The settings on record: Homo sapiens.
Assay [2] concerns the target T1, Human immunodeficiency virus type 1 integrase (Human immunodeficiency virus 1, UniProt Q7ZJM1). Description: Inhibition of the 3'-end joining activity of HIV-1 integrase. Put shortly: (§1)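 Then 20 nM 5′-32P-labeled linear oligonucleotide substrate added and incubated a further 1 h. Products separated on denaturing 20% polyacrylamide/urea gel and quantified by phosphorimaging. IC50 read from a plot of percent inhibition versus concentration.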

The target in assay [3] is T1, Human immunodeficiency virus type 1 integrase. Description: Inhibition of the 3'-processing activity of HIV-1 integrase. In outline: as §1
In assay [4] the test system is CCRF-CEM. Kind of assay: Tested for cytotoxicity in CEM cells. The class given is functional. The settings on record: Homo sapiens.
In assay [5] the test system is CCRF-CEM. Description: The compound was tested for cytotoxicity against HIV-1 infected CEM cells. In kind it is functional. The settings on record: Homo sapiens.
The subject of assay [6] is CCRF-CEM. Kind of assay: The compound was tested for inhibitory activity against HIV-1 infected CEM cells. The class given is functional, cell-based. The settings on record: Homo sapiens.

T1 sequence (Q7ZJM1 whole entry): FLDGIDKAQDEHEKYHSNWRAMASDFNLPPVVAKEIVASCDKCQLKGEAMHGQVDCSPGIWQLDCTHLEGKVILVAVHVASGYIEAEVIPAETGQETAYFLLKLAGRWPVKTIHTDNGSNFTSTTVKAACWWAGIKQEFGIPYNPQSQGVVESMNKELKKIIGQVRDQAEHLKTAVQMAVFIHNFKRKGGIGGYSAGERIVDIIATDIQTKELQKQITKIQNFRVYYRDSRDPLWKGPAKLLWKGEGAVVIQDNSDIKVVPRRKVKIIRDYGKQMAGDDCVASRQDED

In turn, `COc1cc2c(cc1OC)C(=O)N1CCCC1CS2` (stereo unspecified) gave an EC50 in the assay on CCRF-CEM [1] of over 200 µM. In addition, the IC50 in assay [2] and in assay [3] was over 1000 µM in each case. In the assay with CCRF-CEM [4], this compound registered a CC50 of over 200 µM.
Compound `COc1ccc2c(c1)C(=O)N1CSCC1C(=O)S2` (stereo unspecified) showed an EC50 in the assay with CCRF-CEM [1] of over 200 µM. For the same compound, the IC50 in assay [2] and in assay [3] was 155 µM each time. In the assay on CCRF-CEM [4], this compound yielded a 50% cytotoxic concentration (CC50) of over 200 µM.
For `Cc1ccc2c(c1)C(=O)N1CCSC1C(=O)S2` (stereo unspecified), the IC50 in assay [2] worked out at 55 µM; in assay [3], 64 µM.
Take `O=C1Sc2ccc(Cl)cc2C(=O)N2C[S+]([O-])CC12` (stereo unspecified): the IC50 in assay [2] came to 280 µM; in assay [3], 260 µM.
Compound `CC(=O)OC1Sc2ccccc2C(=O)N2CCCC12` (stereo unspecified) yielded an EC50 in the assay with CCRF-CEM [1] of over 200 µM. The IC50 in assay [2] and in assay [3] was over 1000 µM each time. In addition, the CC50 in the assay on CCRF-CEM [4] was over 200 µM.
In the case of `O=C1Sc2ccc(Cl)cc2C(=O)N2CSCC12` (stereo unspecified), the EC50 in the assay on CCRF-CEM [1] was over 100 µM. Also, the IC50 was determined as 160 µM in assay [2] and 158 µM in assay [3]. The CC50 in the assay on CCRF-CEM [4] is over 100 µM.
For `O=C1Sc2ccccc2C(=O)N2CCSC12` (stereo unspecified), in the assay on CCRF-CEM [5], the CC50 was over 200 µM. This compound also showed an EC50 in the assay with CCRF-CEM [6] of 107 µM. Further, the IC50 in assay [2] was 146 µM; in assay [3], 110 µM.
Compound `COC1Sc2ccccc2C(=O)N2CCCC12` (stereo unspecified) gave an EC50 in the assay on CCRF-CEM [1] of over 200 µM. The IC50 in assay [2] and in assay [3] was over 1000 µM throughout. Besides, the 50% cytotoxic concentration (CC50) with CCRF-CEM [4] was over 200 µM.
As for `O=C1Sc2ccccc2C(=O)N2CCCCC12` (stereo unspecified), the EC50 in the assay with CCRF-CEM [1] was over 200 µM. Further, the values for the IC50 in assay [2] and in assay [3] were 343 µM and 406 µM, respectively. In addition, in the assay on CCRF-CEM [4], the CC50 was over 200 µM.
As to `O=C1Sc2ccccc2Cn2cccc21`, in the assay on CCRF-CEM [1], the midpoint of the response, the EC50, lay at 146 µM. Moreover, the IC50 was 300 µM in assay [2] and 590 µM in assay [3]. The same compound had a CC50 in the assay with CCRF-CEM [4] of over 200 µM.
Turning to `O=C1c2ccccc2SC(O)C2CCCN12` (stereo unspecified), the EC50 with CCRF-CEM [1] was over 200 µM. Besides, the IC50 in assay [2] and in assay [3] was over 1000 µM in each case. The same compound had a CC50 in the assay on CCRF-CEM [4] of over 200 µM.
In turn, `COc1cc2c(cc1OC)C(=O)N1CCCC1C(=O)S2` (stereo unspecified) showed an EC50 in the assay with CCRF-CEM [1] of over 200 µM. Besides, the IC50 in assay [2] and in assay [3] was over 1000 µM each time. In the assay on CCRF-CEM [4], this compound displayed a CC50 of over 200 µM.
As for `O=C1Sc2ccccc2C(=O)N2COCC12` (stereo unspecified), the IC50 in assay [2] and in assay [3] was over 333 µM throughout.
As for `CN1CCN(Cc2ccc3n2Cc2ccccc2SC3c2ccccc2)CC1` (stereo unspecified), the IC50 in assay [2] and in assay [3] was over 1000 µM in each case.
`COc1cc2c(cc1OC)C(=O)N1CSCC1C(=O)S2` (stereo unspecified) gave an EC50 with CCRF-CEM [1] of over 50 µM. The values for the IC50 in assay [2] and in assay [3] were 333 µM and 670 µM, respectively. The CC50 with CCRF-CEM [4] is over 50 µM.
Turning to `O=C1Sc2ccc(Cl)cc2C(=O)N2CCSC12` (stereo unspecified), the EC50 in the assay with CCRF-CEM [1] is over 50 µM. Besides, the figures for the IC50 in assay [2] and in assay [3] were 120 µM and 151 µM, respectively. Moreover, the CC50 in the assay on CCRF-CEM [4] was over 50 µM.
As to `O=C1Sc2ccccc2C(=O)N2CSCC12` (stereo unspecified), in the assay with CCRF-CEM [1], the EC50 is over 200 µM. In addition, the IC50 worked out at 227 µM in assay [2] and 208 µM in assay [3]. For the same compound, the CC50 with CCRF-CEM [4] is over 200 µM.
For the compound `O=C1Sc2ccc(Br)cc2C(=O)N2CCSC12` (stereo unspecified), the 50% inhibitory concentration (IC50) came to 48 µM in assay [2] and 58 µM in assay [3].
On to `O=C1Sc2ccccc2C(=O)N2C[S+]([O-])CC12` (stereo unspecified), for which the results for the IC50 in assay [2] and in assay [3] were 215 µM and 200 µM, respectively.
For `O=C1c2ccccc2SC(O)(c2ccccc2)C2CCCN12` (stereo unspecified), the IC50 in assay [2] and in assay [3] was over 1000 µM throughout.
In the case of `O=C1Sc2cc3ccccc3cc2C(=O)N2CSCC12` (stereo unspecified), the EC50 with CCRF-CEM [1] came to 280 µM. Further, the half-inhibitory concentration (IC50) in assay [2] turned out to be 100 µM; in assay [3], 92 µM. Moreover, the CC50 in the assay on CCRF-CEM [4] was over 316 µM.
As for `Cc1ccc2c(c1)C(=O)N1CSCC1C(=O)S2` (stereo unspecified), the IC50 turned out to be 63 µM in assay [2] and 52 µM in assay [3]. The compound also returned a CC50 with CCRF-CEM [4] of 35 µM.
In turn, `O=C1Sc2cc([N+](=O)[O-])ccc2C(=O)N2CSCC12` (stereo unspecified) had an EC50 with CCRF-CEM [1] of over 50 µM. Further, the IC50 is 100 µM in assay [2] and 90 µM in assay [3]. The compound also returned a CC50 with CCRF-CEM [4] of over 50 µM.
For the compound `CN(C)Cc1ccc2n1Cc1ccccc1SC2c1ccc(F)cc1` (stereo unspecified), the IC50 in assay [2] and in assay [3] was over 1000 µM in each case.
Turning to `O=C1c2ccccc2SCC2CSC(c3ccccc3)N12` (stereo unspecified), the IC50 in assay [2] was 376 µM; in assay [3] it was 372 µM.
The matching figures for `CCOC(=O)C1Sc2ccccc2Cn2cccc21` (stereo unspecified): over 1000 µM and over 1000 µM.
With `CN1CCN(C2Sc3ccccc3C(=O)N3CCCC23)CC1` (stereo unspecified), the EC50 in the assay with CCRF-CEM [1] is over 125 µM. Also, the IC50 in assay [2] and in assay [3] was over 1000 µM each time. The CC50 with CCRF-CEM [4] is over 125 µM.
In the assay with CCRF-CEM [1], `O=C1Sc2cc3ccccc3cc2C(=O)N2CCSC12` (stereo unspecified) gave an EC50 of 60 µM. Further, the concentration for half-maximal inhibition (IC50) was 47 µM in assay [2] and 40 µM in assay [3]. Besides, the CC50 in the assay on CCRF-CEM [4] was over 316 µM.
In the assay on CCRF-CEM [1], `O=C1Sc2ccc(Br)cc2C(=O)N2CSCC12` (stereo unspecified) yielded an EC50 of over 200 µM. Further, the IC50 was 74 µM in assay [2] and 87 µM in assay [3]. This compound also had a CC50 in the assay on CCRF-CEM [4] of over 200 µM.
With `COc1ccc2c(c1)C(=O)N1C[S+]([O-])CC1C(=O)S2` (stereo unspecified), the IC50 is 142 µM in assay [2] and 84.5 µM in assay [3].
`Cc1ccc2c(c1)C(=O)N1CC[S+]([O-])C1C(=O)S2` (stereo unspecified) came in with an EC50 with CCRF-CEM [1] of over 100 µM. Moreover, the IC50 in assay [2] and in assay [3] was 590 µM in each case. Also, the CC50 with CCRF-CEM [4] is over 100 µM.

A word on the EC50: it is the midpoint of the concentration-response curve. A high value points to lower potency in that assay. The IC50 is the concentration that inhibits the measured activity by half. In general, CC50 refers to the concentration that lowers cell viability or growth by half.
